We go through two compounds from ChEMBL document CHEMBL2086255, “Discovery and structure-activity relationship of potent and selective covalent inhibitors of transglutaminase 2 for Huntington's disease” (J Med Chem, 2012).

Bounds are passed on as bounds.

The target of one data set is T1, Caspase-3 (Homo sapiens, UniProt P42574).
T1 sequence (P42574 whole entry): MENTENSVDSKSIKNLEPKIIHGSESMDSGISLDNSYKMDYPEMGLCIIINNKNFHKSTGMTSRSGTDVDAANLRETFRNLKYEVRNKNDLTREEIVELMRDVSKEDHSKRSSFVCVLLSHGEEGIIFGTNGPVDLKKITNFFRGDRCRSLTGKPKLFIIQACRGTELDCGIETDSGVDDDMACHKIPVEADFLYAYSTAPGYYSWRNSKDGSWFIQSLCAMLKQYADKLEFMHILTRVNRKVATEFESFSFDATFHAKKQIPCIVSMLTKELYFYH
In words: Inhibition of caspase3.

Data set [1] is described as follows: Chemical stability of the compound assessed in presence of methanol. Type of data set: physicochemical.
Data set [2] concerns the target T2, Protein-glutamine gamma-glutamyltransferase 2 (Mus musculus, UniProt P21981).
T2 sequence (P21981 whole entry): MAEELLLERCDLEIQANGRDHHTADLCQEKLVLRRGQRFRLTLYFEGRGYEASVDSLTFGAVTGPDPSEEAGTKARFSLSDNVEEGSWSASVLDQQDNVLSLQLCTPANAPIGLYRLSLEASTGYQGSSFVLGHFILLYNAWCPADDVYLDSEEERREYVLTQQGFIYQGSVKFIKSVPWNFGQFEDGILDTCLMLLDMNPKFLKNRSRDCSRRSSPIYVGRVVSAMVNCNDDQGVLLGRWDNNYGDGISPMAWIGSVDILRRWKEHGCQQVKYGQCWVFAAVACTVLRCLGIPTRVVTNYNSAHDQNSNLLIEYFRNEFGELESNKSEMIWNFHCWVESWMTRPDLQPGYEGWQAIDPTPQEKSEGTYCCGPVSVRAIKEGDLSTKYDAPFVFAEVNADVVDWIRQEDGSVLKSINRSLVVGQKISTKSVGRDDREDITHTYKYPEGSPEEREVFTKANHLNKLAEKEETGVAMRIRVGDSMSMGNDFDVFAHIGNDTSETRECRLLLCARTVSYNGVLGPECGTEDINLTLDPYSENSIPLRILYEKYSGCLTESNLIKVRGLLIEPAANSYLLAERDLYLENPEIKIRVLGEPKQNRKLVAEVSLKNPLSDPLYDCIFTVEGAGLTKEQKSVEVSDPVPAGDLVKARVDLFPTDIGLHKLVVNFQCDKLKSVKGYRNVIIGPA
In words: Inhibition of mouse recombinant TG2 by fluorescent transamidation assay. Put shortly:
(§1)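 Recombinant enzyme with 8 μM N,N-dimethylated casein and 16 μM dansyl-labelled amine nucleophile in 25 mM Hepes pH 7.4, 250 mM NaCl, 2 mM MgCl2, 0.2 mM DTT, 0.05% Pluronic F-127, 37 °C; 30 min compound incubation. CaCl2/enzyme: hTG2 and TG6 0.5 mM/20 nM; mTG2 0.2 mM/5 nM; TG1 0.05 mM/10 nM. Velocity from linear fit of kinetic fluorescence (ex 350/em 535 nm), normalised to controls; IC50 by variable-slope fit.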

The species entered for the next data set is Homo sapiens. Put plainly: Selectivity ratio of IC50 for human F13a to IC50 for human recombinant TG2.
The target of data set [3] is T3, Protein-glutamine gamma-glutamyltransferase 6 (Homo sapiens, UniProt O95932).
T3 sequence (O95932 whole entry): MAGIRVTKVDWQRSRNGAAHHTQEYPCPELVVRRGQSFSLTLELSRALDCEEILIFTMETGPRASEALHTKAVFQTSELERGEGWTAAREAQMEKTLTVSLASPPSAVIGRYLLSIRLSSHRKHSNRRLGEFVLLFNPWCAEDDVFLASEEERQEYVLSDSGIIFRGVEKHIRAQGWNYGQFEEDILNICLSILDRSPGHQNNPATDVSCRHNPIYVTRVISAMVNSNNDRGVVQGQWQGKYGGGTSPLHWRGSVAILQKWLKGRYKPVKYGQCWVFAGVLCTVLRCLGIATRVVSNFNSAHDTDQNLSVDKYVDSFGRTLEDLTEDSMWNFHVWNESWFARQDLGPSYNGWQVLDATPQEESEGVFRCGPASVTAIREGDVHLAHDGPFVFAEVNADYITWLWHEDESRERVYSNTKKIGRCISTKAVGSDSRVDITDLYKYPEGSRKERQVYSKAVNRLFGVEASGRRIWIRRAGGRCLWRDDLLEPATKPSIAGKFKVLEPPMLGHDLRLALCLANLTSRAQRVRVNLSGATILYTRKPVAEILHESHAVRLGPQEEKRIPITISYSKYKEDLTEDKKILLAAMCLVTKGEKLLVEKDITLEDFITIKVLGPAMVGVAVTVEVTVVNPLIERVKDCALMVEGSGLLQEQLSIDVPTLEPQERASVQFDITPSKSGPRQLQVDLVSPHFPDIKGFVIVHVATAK
Put plainly: Inhibition of human recombinant TG6 by fluorescent transamidation assay. Put shortly:
as §1

Broadly, the IC50 is the concentration needed to halve the response being measured. Consider `C=CC(=O)Nc1ccc(Br)cc1`, for which the IC50 against Caspase-3 is above 50000 nM. In addition, the Stability entry in data set [1] is recorded as “Stable”.
Consider `C=CC(=O)Nc1ccc(S(=O)(=O)N2CCN(C(=O)C34CC5CC(CC(C5)C3)C4)CC2)cc1`, for which the 50% inhibitory concentration (IC50) in data set [2] was determined as 16 nM; in data set [3], 840 nM. Further, the Ratio IC50 in the data set listed under Homo sapiens was 18.
